Source: PubChem BioAssay AID624299 (Broad Institute, 2012)
Several values for one entry are separate records, joined by “and”; a condition that tells them apart may be missing. Equal entries are not always repeated. Activity calls are given as the source filed them.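 How the source made its calls: active means compounds lowering the cell viability light signal with a fitted AC50 at most twice the top dose tested; inconclusive means flat fit with 30 to 70% inhibition, or poor fit; inactive means the rest.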

Test system: MALME3 melanoma viability, CellTiter-Glo ATP luminescence, 24 h
Experiment: MALME3 melanoma cell viability reduction, dose response, orthogonal assay for MITF inhibitor project, CellTiter-Glo luminescence, dry powder samples, set 2 (AID 624299)
Settings: not given
Procedure, shortened: (§1)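 Measured by: CellTiter-Glo luminescence measuring cellular ATP | System: MALME3 melanoma cells | Doses: Multiple compound doses by pin transfer, day after seeding | Medium: Phenol-red-free IMDM with 10% FBS | Schedule: 37 °C compound incubation, 5 min RT before reading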

SMILES | AC50
O=C1C(NS(=O)(=O)c2ccc(Br)cc2)=C(N2CCOCC2)C(=O)c2ccccc21 | 23.4 µM
O=C1C(NS(=O)(=O)c2ccccc2)=C(N2CCOCC2)C(=O)c2ccccc21 | 26.9 µM
CC(=O)NC1=C(c2ccccc2)C(=O)c2ccccc2C1=O | 18.6 µM
C=CCNC1=C(N2CCSCC2)C(=O)c2ccccc2C1=O | 5.96 µM
O=C(NC1=C(N2CCSCC2)C(=O)c2ccccc2C1=O)c1ccc(Br)cc1 | 20.8 µM
O=C1C(Nc2ccccc2)=C(N2CCN(c3ccccc3)CC2)C(=O)c2ccccc21 | > 70 µM (inactive)
CCN1CCN(C2=C(NS(=O)(=O)c3ccc(Br)cc3)C(=O)c3ccccc3C2=O)CC1 | 20 µM
O=C(NC1=C(c2ccccc2)C(=O)c2ccccc2C1=O)c1ccco1 | 23.5 µM
CN1CCN(C2=C(NS(=O)(=O)c3cccs3)C(=O)c3ccccc3C2=O)CC1 | 11.7 µM
COc1ccc(C(=O)NC2=C(c3ccc(OC(F)(F)F)cc3)C(=O)c3ccccc3C2=O)cc1 | > 70 µM (inactive)
O=C1C=C(Nc2ccccc2)C(=O)c2ccccc21 | 2.18 µM
COc1ccc(C2=C(N)C(=O)c3ccccc3C2=O)cc1 | > 70 µM (inactive)
COc1ccc(C2=C(NC(=O)c3ccccc3OC)C(=O)c3ccccc3C2=O)cc1 | > 70 µM (inactive)
CC(=O)NC1=C(c2cccc(Cl)c2)C(=O)c2ccccc2C1=O | 13.1 µM
C=CCNC1=C(N2CCN(C)CC2)C(=O)c2ccccc2C1=O | 19.1 µM
C=CCNC1=C(Nc2ccccc2)C(=O)c2ccccc2C1=O | > 70 µM (inactive)
C=C1C(=O)OC2C1CC/C(C)=C\CCC1(C)OC21 (configuration not stated) | 22.9 µM
COc1ccc(C2=C(NC(=O)c3cccc(OC)c3)C(=O)c3ccccc3C2=O)cc1 | 26.8 µM
CCN1CCN(C2=C(NS(=O)(=O)c3ccc(Br)s3)C(=O)c3ccccc3C2=O)CC1 | 17.2 µM
COc1ccc(C(=O)NC2=C(c3ccccc3)C(=O)c3ccccc3C2=O)cc1 | 28.3 µM
NC1=CC(=O)c2ccccc2C1=O | 7.89 µM
COc1ccc(S(=O)(=O)N(C(C)=O)c2ccc(OC(C)=O)c3ccccc23)cc1[N+](=O)[O-] | 19.6 µM
O=C(NC1=C(N2CCOCC2)C(=O)c2ccccc2C1=O)c1ccc(Br)cc1 | 16.1 µM
O=C(NC1=C(N2CCCCC2)C(=O)c2ccccc2C1=O)c1ccccc1 | > 70 µM (inactive)
COc1cccc(-c2cc(C(=O)NC3=C(Cl)C(=O)c4ccccc4C3=O)ccc2OC)c1 | 16.3 µM
C[C@@H](NC1=C(Nc2ccccc2)C(=O)c2ccccc2C1=O)c1ccccc1 | > 70 µM (inactive)
O=C(NC1=C(Cl)C(=O)c2ccccc2C1=O)c1ccccc1 | 5.7 µM

SMILES | AC50
CN1CCN(C2=C(NS(=O)(=O)c3ccc(Br)s3)C(=O)c3ccccc3C2=O)CC1 | 12.5 µM
COc1ccc(C2=C(NC(C)=O)C(=O)c3ccccc3C2=O)cc1 | 12 µM
C=CCNC1=C(N2CCCCC2)C(=O)c2ccccc2C1=O | 1.61 µM
CCN1CCN(C2=C(NS(=O)(=O)c3cccs3)C(=O)c3ccccc3C2=O)CC1 | 14.9 µM
C=CCNC1=C(N(C)C(C)=O)C(=O)c2ccccc2C1=O | 0.7 µM
O=C1C(NS(=O)(=O)c2ccc(Br)cc2)=C(c2ccc(OC(F)(F)F)cc2)C(=O)c2ccccc21 | > 70 µM (inactive)
CC(=O)NC1=C(c2ccc3c(c2)oc2ccccc23)C(=O)c2ccccc2C1=O | 22 µM
O=C(NC1=C(c2ccccc2)C(=O)c2ccccc2C1=O)c1ccccc1 | 32.2 µM
NC1=C(c2ccc(OC(F)(F)F)cc2)C(=O)c2ccccc2C1=O | > 70 µM (inactive)
COC1=C(NS(=O)(=O)c2ccccc2)C(=O)c2ccccc2C1=O | 13.4 µM
CC(=O)N(C)C1=C(N2CCCCC2)C(=O)c2ccccc2C1=O | 4.94 µM
C=CCNC1=C(NCCCN(CC)CC)C(=O)c2ccccc2C1=O | 16.2 µM
CN1CCN(C2=C(NS(=O)(=O)c3ccc(Br)cc3)C(=O)c3ccccc3C2=O)CC1 | > 70 µM (inactive)
C=CCNC1=C(N2CCOCC2)C(=O)c2ccccc2C1=O | 5.76 µM
C=CCNC1=C(NC(=O)c2ccccc2)C(=O)c2ccccc2C1=O | > 70 µM (inactive)
C=CCNC1=C(Cl)C(=O)c2ccccc2C1=O | 9.65 µM and 12.4 µM
COc1ccc(C2=C(NC(=O)c3ccccc3Cl)C(=O)c3ccccc3C2=O)cc1 | 21.3 µM
CC(=O)N(C)C1=C(N2CCN(C)CC2)C(=O)c2ccccc2C1=O | 1.96 µM
CN1CCN(C2=C(Nc3ccccc3)C(=O)c3ccccc3C2=O)CC1 | 16.4 µM
CCN1CCN(C2=C(NC(=O)c3ccc(Br)cc3)C(=O)c3ccccc3C2=O)CC1 | 1.79 µM
O=C1C(NS(=O)(=O)c2cccs2)=C(N2CCOCC2)C(=O)c2ccccc21 | 21.7 µM
CCN1c2ccccc2NC2N=C(OC)C(c3ccccc3)C21 (configuration not stated) | 6.63 µM
O=C1C(NS(=O)(=O)c2ccc(Br)s2)=C(N2CCOCC2)C(=O)c2ccccc21 | 25.7 µM
COc1cccc(C2=C(NC(=O)c3ccccc3)C(=O)c3ccccc3C2=O)c1 | 20.4 µM
NC1=C(NC(=O)c2ccccc2)C(=O)c2ccccc2C1=O | 16.1 µM
O=C1C(NS(=O)(=O)c2ccc(Br)cc2)=C(N2CCCCC2)C(=O)c2ccccc21 | 31.5 µM
O=C(NC1=C(c2ccccc2)C(=O)c2ccccc2C1=O)c1ccc(Br)cc1 | > 70 µM (inactive)

SMILES | AC50
O=C(NC1=C(N2CCOCC2)C(=O)c2ccccc2C1=O)c1ccccc1 | 24.4 µM
CN1CCN(C2=C(NS(=O)(=O)c3ccccc3)C(=O)c3ccccc3C2=O)CC1 | 7.3 µM
O=C1C(NCCCN2CCOCC2)=C(Nc2ccccc2)C(=O)c2ccccc21 | > 70 µM (inactive)
C=CCNC1=C(NCCN(CC)CC)C(=O)c2ccccc2C1=O | 8.96 µM
Cc1nc2ccccc2n1/N=C/c1ccc([N+](=O)[O-])s1 | 11.3 µM
O=C(CNc1cccc2ccccc12)N/N=C/c1ccc([N+](=O)[O-])o1 | 22.8 µM
CCN(CC)CCCNC1=C(Nc2ccccc2)C(=O)c2ccccc2C1=O | 25.5 µM
CCN(CC)CCCNC1=C(N(C)C(C)=O)C(=O)c2ccccc2C1=O | 3.12 µM
O=C(NC1=C(c2ccc(OC(F)(F)F)cc2)C(=O)c2ccccc2C1=O)c1ccccc1F | > 70 µM (inactive)
CN1CCN(C2=C(NC(=O)c3ccccc3)C(=O)c3ccccc3C2=O)CC1 | 5.16 µM
C=CCNC1=C(N2CCN(CC)CC2)C(=O)c2ccccc2C1=O | 17.9 µM
CN1CCN(C2=C(NC(=O)c3ccc(Br)cc3)C(=O)c3ccccc3C2=O)CC1 | 1.93 µM
O=C1C(Nc2ccccc2)=C(N2CCCCC2)C(=O)c2ccccc21 | 5.84 µM
CC(=O)N(C)C1=C(N2CCOCC2)C(=O)c2ccccc2C1=O | 7.36 µM
COc1ccc(C2=C(NC(=O)c3ccc(Cl)cc3)C(=O)c3ccccc3C2=O)cc1 | 32 µM
Cc1ccc(C(=O)NC2=C(c3ccccc3)C(=O)c3ccccc3C2=O)o1 | 23.7 µM
CC(=O)NC1=C(c2ccc(Cl)cc2)C(=O)c2ccccc2C1=O | 13.9 µM
CC1CCN(CC(CS(=O)(=O)c2ccc([N+](=O)[O-])cc2)N2CCC(C)CC2)CC1 (configuration not stated) | 23 µM
O=C1C(NS(=O)(=O)c2ccc(Br)s2)=C(N2CCSCC2)C(=O)c2ccccc21 | 30.2 µM
CCN1CCN(C2=C(N(C)C(C)=O)C(=O)c3ccccc3C2=O)CC1 | 2.5 µM
O=C1C(Nc2ccccc2)=C(N2CCSCC2)C(=O)c2ccccc21 | > 70 µM (inactive)
CCN1CCN(C2=C(NC(=O)c3ccccc3)C(=O)c3ccccc3C2=O)CC1 | 3.93 µM
O=C(NC1=C(N2CCSCC2)C(=O)c2ccccc2C1=O)c1ccccc1 | 18.8 µM
CCN1CCN(C2=C(Nc3ccccc3)C(=O)c3ccccc3C2=O)CC1 | 12.4 µM
COc1ccc(C(=O)NC2=C(c3ccc(OC)cc3)C(=O)c3ccccc3C2=O)cc1 | 23.1 µM
O=C1C(Nc2ccccc2)=C(N2CCOCC2)C(=O)c2ccccc21 | 15.6 µM and 24.9 µM

Test system: not listed separately
Experiment: as above
Settings: MALME3 melanoma viability, CellTiter-Glo ATP luminescence, 24 h; at 35 µM (top of the series)
Procedure, shortened: as §1

SMILES | activity change, negative = inhibition
O=C(NC1=C(c2ccc(Oc3ccccc3)cc2)C(=O)c2ccccc2C1=O)c1ccccc1 | -15.3% (inactive)
O=C(NC1=C(N2CCN(c3ccccc3)CC2)C(=O)c2ccccc2C1=O)c1ccccc1 | -8.35% (inactive)
O=C1C(NS(=O)(=O)c2ccc(Br)cc2)=C(N2CCN(c3ccccc3)CC2)C(=O)c2ccccc21 | -51.2% (inactive)
C=CCNC1=C(NCC=C)C(=O)c2ccccc2C1=O | 2.12% (inactive)
COc1ccc(C2=C(NC(=O)c3ccc(OC)cc3-c3cccc(OC)c3)C(=O)c3ccccc3C2=O)cc1 | -8.34% (inactive)
COc1ccc(C2=C(NC(=O)c3ccc4ccccc4c3)C(=O)c3ccccc3C2=O)cc1 | -7.26% (inactive)
O=C(NC1=C(c2ccc(OC(F)(F)F)cc2)C(=O)c2ccccc2C1=O)c1ccc(Br)cc1 | 2.43% (inactive)
